≈ marks a conversion by molar mass, not a printed value.
Key:
Enterococcus faecalis [1] = test: In vitro minimum inhibitory concentration against Enterococcus faecalis ATCC 29212; type: functional
Procedure, shortened: (§1)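 Broth microdilution per NCCLS guidelines. Doubling dilutions from 32-1 µg/mL in Mueller Hinton medium. Final inoculum 1-5 × 10^5 cfu/mL. Plates incubated overnight in ambient air at 35 °C. Linezolid and streptomycin run as controls.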

Staphylococcus aureus [2] = test: In vitro minimum inhibitory concentration of compound against Methicillin-resistant Staphylococcus aureus ATCC 33591
[3] = system: Mycolicibacterium smegmatis; test: In vitro minimum inhibitory concentration of compound against Mycobacterium smegmatis MTCC 006; type: functional
Staphylococcus aureus [4] = test: In vitro minimum inhibitory concentration of compound against Methicillin-sensitive Staphylococcus aureus ATCC 29213; type: functional; procedure, shortened: as §1
Enterococcus faecalis [5] = test: In vitro minimum inhibitory concentration against vancomycin-resistant Enterococcus faecalis NCTC 12201; type: functional; procedure, shortened: as §1
Enterococcus faecium = test: In vitro minimum inhibitory concentration against vancomycin-resistant Enterococcus faecium NCTC 12202; type: functional; procedure, shortened: as §1
Staphylococcus aureus [6] = test: In vitro minimum inhibitory concentration of compound against Staphylococcus aureus ATCC 49951 (Smith); type: functional; procedure, shortened: as §1

Row | SMILES | MIC (Enterococcus faecalis [1]) [µg/mL] | MIC (Staphylococcus aureus [2]) [µg/mL] | MIC [3] [µg/mL] | MIC (Staphylococcus aureus [4]) [µg/mL] | MIC (Enterococcus faecalis [5]) [µg/mL] | MIC (Enterococcus faecium) [µg/mL] | MIC (Staphylococcus aureus [6]) [µg/mL]
1 | CC(=O)NC[C@H]1CN(c2ccc(/C=C(\C#N)n3nc4ccccc4n3)cc2)C(=O)O1 | 8 (≈ 19.9 µM) | 8 (≈ 19.9 µM) | > 32 | 8 (≈ 19.9 µM) | 8 (≈ 19.9 µM) | 8 (≈ 19.9 µM) | 8 (≈ 19.9 µM)
2 | CC(=O)NC[C@H]1CN(c2ccc(/C=C(/C#N)n3nnc4ccccc43)cc2)C(=O)O1 | > 32 | > 32 | > 32 | > 32 | > 32 | > 32 | > 32
3 | CC(=O)NC[C@H]1CN(c2ccc(/C=C(\C#N)c3nc4ccccc4[nH]3)cc2)C(=O)O1 | > 32 |  | > 32 | > 32 | > 32 | > 32 | > 32
4 | C/C(S)=N/C[C@H]1CN(c2ccc(/C=C(\C#N)n3nc4ccccc4n3)cc2)C(=O)O1 | 4 (≈ 9.56 µM) | 2 (≈ 4.78 µM) | > 32 | 2 (≈ 4.78 µM) | 4 (≈ 9.56 µM) | 4 (≈ 9.56 µM) | 2 (≈ 4.78 µM)
5 | CN[C@@H]1[C@H](O[C@H]2[C@H](O[C@H]3[C@H](O)[C@@H](O)[C@H](N=C(N)N)[C@@H](O)[C@@H]3N=C(N)N)O[C@@H](C)[C@]2(O)C=O)O[C@@H](CO)[C@H](O)[C@H]1O [STREPTOMYCIN] | > 32 | > 32 | 0.5 (≈ 0.86 µM) | 4 (≈ 6.88 µM) | > 32 | 32 (≈ 55 µM) | 2 (≈ 3.44 µM)
6 | CC(=O)NC[C@H]1CN(c2ccc(/C=C(\C#N)n3cnc4ccccc43)cc2)C(=O)O1 | 32 (≈ 79.7 µM) | 16 (≈ 39.9 µM) | > 32 | 16 (≈ 39.9 µM) | 32 (≈ 79.7 µM) | 32 (≈ 79.7 µM) | 16 (≈ 39.9 µM)
7 | CC(=O)NC[C@H]1CN(c2ccc(/C=C(\C#N)n3nc4ccccc4n3)c(F)c2)C(=O)O1 | 32 (≈ 76.1 µM) | 16 (≈ 38.1 µM) | > 32 | 8 (≈ 19 µM) | 32 (≈ 76.1 µM) | 32 (≈ 76.1 µM) | 16 (≈ 38.1 µM)
8 | CC(=O)NC[C@H]1CN(c2ccc(/C=C(\C#N)c3nc4ccccc4s3)cc2)C(=O)O1 | > 32 |  | > 32 | > 32 | > 32 | > 32 | > 32
9 | CC(=O)NC[C@H]1CN(c2ccc(N3CCOCC3)c(F)c2)C(=O)O1 [LINEZOLID] |  |  | 2 (≈ 5.93 µM) |  |  | 2 (≈ 5.93 µM) | 
10 | CC(=O)NC[C@H]1CN(c2ccc(/C=C(\C#N)c3nc4ccccc4o3)cc2)C(=O)O1 | > 32 |  | > 32 | > 32 | > 32 | > 32 | > 32
11 | CC(=O)NC[C@H]1CN(c2ccc(/C=C(\C#N)n3nnc4ccccc43)cc2)C(=O)O1 | 32 (≈ 79.5 µM) | 16 (≈ 39.8 µM) | > 32 | 16 (≈ 39.8 µM) | 32 (≈ 79.5 µM) | 32 (≈ 79.5 µM) | 16 (≈ 39.8 µM)
12 | CC(=O)NC[C@H]1CN(c2ccc(/C=C(\C#N)c3nc4ccccc4n3C)cc2)C(=O)O1 | > 32 |  | > 32 | > 32 | > 32 | > 32 | > 32
